Reference: ChEMBL document CHEMBL1671655, “Anidulafungin is fungicidal and exerts a variety of postantifungal effects against Candida albicans, C. glabrata, C. parapsilosis, and C. krusei isolates” (2009)
Calls of active or inactive are those of the source. The calls are words filed in the database; no cut-off is given here. Starred links: 1 amine or outer side, 2 acyl side, 3 side chain; linkers in the order of their positions; H or OH if unused. Positions of bridges follow the written chain, without caps; N, C: chain ends. Non-standard residues stand in square brackets, D forms with d. Residues, ends and D or L forms follow the SMILES beside them. *: point of attachment. pTerphenylCO(4''-OnC5H11) = CCCCCOc1ccc(-c2ccc(-c3ccc(C(=O)*)cc3)cc2)cc1; Orn(4R-OH,5R-OH) = O=C([C@H](C[C@@H](O)[C@@H](O)N[*:3])N[*:1])[*:2]; hTyr(3S-OH,4S-OH) = N[C@H](C(=O)O)[C@H](O)[C@@H](O)c1ccc(O)cc1; Pro(3S-OH,4S-Me) = C[C@H]1CN[C@H](C(=O)O)[C@H]1O; Hyp = O=C(O)[C@@H]1C[C@@H](O)CN1

Tests used:
Pichia kudriavzevii [1] = assay: Fungicidal activity against Candida krusei isolate ATCC 6258 assessed as log reduction in bacterial count at 4 times MIC after 48 hrs by time-kill analysis; assay type: functional; settings: isolate ATCC 6258, 48 h
Outline: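 Isolates subcultured twice on SDA, suspended to 0.5 McFarland, giving ~1 x 10^5 to 5 x 10^5 CFU/ml in MOPS-buffered RPMI 1640 (pH 7.0) with or without drug at multiples of MIC (MIC by CLSI M27-A3). Tubes shaken at 35°C with continuous drug. Sampled at 0–48 h, diluted 10-fold and plated on SDA; CFU counted after 48 h at 35°C. Run twice per isolate; means.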

Candida albicans [2] = assay: Fungicidal activity against Candida albicans ATCC 90028 assessed as log reduction in bacterial count at 4 times MIC after drug exposure for 1 hr followed by washout measured after 48 hrs in the absence of drug by PAFE study; assay type: functional
Outline: (§1)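 Starting inoculum ~1 x 10^5 to 5 x 10^5 CFU/ml in MOPS-buffered RPMI 1640 (pH 7.0) with drug at multiples of the CLSI M27-A3 MIC. After 1 h at 35°C, cells washed and centrifuged three times at 1,400 x g for 10 min, then resuspended in warm drug-free RPMI. Shaken at 35°C and plated on SDA at 0–48 h; CFU counted after 48 h. Run twice per isolate; means.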

Candida parapsilosis [3] = assay: Fungicidal activity against Candida parapsilosis isolate A assessed as log reduction in bacterial count at 4 times MIC after drug exposure for 1 hr followed by washout measured after 48 hrs in the absence of drug by PAFE study; assay type: functional; settings: Lodderomyces parapsilosis
Outline: (§2)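 Inoculum about 1 x 10^5 to 5 x 10^5 CFU/ml in RPMI 1640 (MOPS, pH 7.0) with drug, shaken at 35°C for 1 h. Cells were then washed and centrifuged at 1,400 x g for 10 min (3 cycles) and resuspended in warm drug-free RPMI. Samples plated on SDA at 0, 2, 4, 8, 12, 24 and 48 h; CFU counted after 48 h at 35°C. Run twice per isolate; means.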

Candida parapsilosis [4] = assay: Fungicidal activity against Candida parapsilosis isolate A assessed as log reduction in bacterial count at MIC after drug exposure for 1 hr followed by washout measured after 48 hrs in the absence of drug by PAFE study; assay type: functional; settings: Lodderomyces parapsilosis; outline: as §2
Candida parapsilosis [5] = assay: Fungicidal activity against Candida parapsilosis isolate 1 assessed as log reduction in bacterial count at 16 times MIC after drug exposure for 1 hr followed by washout measured after 48 hrs in the absence of drug by PAFE study; assay type: functional; settings: Lodderomyces parapsilosis; outline: as §1
Candida albicans [6] = assay: Antifungal activity against Candida albicans isolate 1 assessed as time period for bacterial growth inhibition at 4 times MIC after 1 hr drug exposure; assay type: functional
Outline: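 Inoculum of about 1 x 10^5 to 5 x 10^5 CFU/ml in MOPS-buffered RPMI (pH 7.0), shaken at 35°C and exposed to drug for 1 h. Cells then washed and centrifuged three times and resuspended in drug-free warm RPMI. Samples plated on SDA at 0, 2, 4, 8, 12, 24 and 48 h, with CFU counted after 48 h at 35°C. Run twice per isolate; values are means.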

Pichia kudriavzevii [7] = assay: Increase in susceptibility to SDS in Candida krusei isolate ATCC 6258 assessed as cell wall damage at 16 times MIC after 1 hr relative to control; assay type: functional, organism-based
Outline: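 Cells recovered 8 h after a 1-h drug exposure were grown in YPD with 1% glucose to exponential phase and adjusted to OD599 0.1. Undiluted culture and 10-fold serial dilutions were spotted onto YPD plates containing SDS (0.01 to 0.04%), then incubated 72 h at 30°C. Growth compared with unexposed control cells; triplicate.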

Candida albicans [8] = assay: Increase in susceptibility to calcofluor white in Candida albicans isolate 1 assessed as cell wall damage at 16 times MIC after 1 hr relative to control; assay type: functional, organism-based
Outline: (§3)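 Cells recovered 8 h after a 1-h drug exposure were grown to exponential phase in YPD with 1% glucose and adjusted to OD599 0.1. Undiluted and 10-fold serially diluted cultures were spotted onto YPD plates containing calcofluor white, then incubated at 30°C for 72 h. Growth compared with no-drug control cells; triplicate.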

Candida albicans [9] = assay: Increase in susceptibility to calcofluor white in Candida albicans ATCC 90028 assessed as cell wall damage at 16 times MIC after 1 hr relative to control; assay type: functional, organism-based; outline: as §3

CCCCCOc1ccc(-c2ccc(-c3ccc(C(=O)N[C@H]4C[C@@H](O)[C@@H](O)NC(=O)[C@@H]5[C@@H](O)[C@@H](C)CN5C(=O)[C@H]([C@@H](C)O)NC(=O)[C@H]([C@H](O)[C@@H](O)c5ccc(O)cc5)NC(=O)[C@@H]5C[C@@H](O)CN5C(=O)[C@H]([C@@H](C)O)NC4=O)cc3)cc2)cc1 [ANIDULAFUNGIN] ({pTerphenylCO(4''-OnC5H11)}-[Orn(4R-OH,5R-OH)]T[Hyp][hTyr(3S-OH,4S-OH)]T[Pro(3S-OH,4S-Me)]; lactam 1-C)
log reduction (Pichia kudriavzevii [1]): 2.94 log CFU/ml
log reduction (Candida albicans [2]): 1.89
log reduction (Candida parapsilosis [3]): 2.54
log reduction (Candida parapsilosis [4]): 1.41
log reduction (Candida parapsilosis [5]): 3.17
Time (Candida albicans [6]): 8 h
Activity (Pichia kudriavzevii [7]): Active
Activity (Candida albicans [8]): Active
Activity (Candida albicans [9]): Active
